Measurements reported in ChEMBL document CHEMBL5303300, “EUbOPEN Chemogenomics Library - Multiplex” (2023).
Several values for one entry are separate records, joined by “and”; a condition that tells them apart may be missing. Identical values can stand only once.

Key:
U2OS = test: Multiplex assay against U2OS; type: toxicity, cell-based; settings: human, number of replicates 2
How it was run: (§1)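 Live cells were stained at seeding with Hoechst33342, BioTracker Green Microtubule Cytoskeleton Dye, MitoTracker Red and Annexin V Alexa Fluor 680. Following compound addition, they were imaged on a CQ1 microscope at 37°C and 5% CO2 and gated by CellPathfinder machine learning into Hoechst high-intensity objects or normal cells, with normal cells split into healthy, pyknosed or fragmented nuclei and pyknosed cells into mitotic or apoptotic. Tubulin, mitochondrial-mass and membrane-permeability phenotypes are per cents of healthy-nucleus cells.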

Fibroblast = test: Multiplex assay against human fibroblast; type: toxicity, cell-based; settings: number of replicates 2; how it was run: as §1
[1] = 24 h, 10 µM, compound concentration 10 uM
[2] = 48 h, 1 µM, compound concentration 1 uM
[3] = 48 h, 10 µM, compound concentration 10 uM
[4] = 12 h, 1 µM, compound concentration 1 uM
[5] = 12 h, 10 µM, compound concentration 10 uM
[6] = 24 h, 1 µM, compound concentration 1 uM

Cc1cn(CCN2CCN(c3ccccc3-c3cc(C#N)cc(C(=O)NCCCN4CCCC4)c3)CC2)c2ccccc12
Population Apoptotic (%) (U2OS; [1]): 90% and 88% | Population Fragmented Nuclei (%) (U2OS; [1]): 18% and 32% | Population Healthy Nuclei (%) (U2OS; [1]): 42% and 24% | Population Hoechst High Intensity Objects (%) (U2OS; [1]): 0% and 1% | Population Membrane Permeable-Phenotype (%) (U2OS; [1]): 65% and 35% | Population Mitochondria Different-Phenotype (%) (U2OS; [1]): 47% and 78% | Population Mitotic Cells (%) (U2OS; [1]): 9% and 12% | Population Normal (%) (U2OS; [1]): 99% and 98% | Population Pyknosed Nuclei (%) (U2OS; [1]): 39% and 43% | Population Tubulin-Different-Phenotype (%) (U2OS; [1]): 94% and 92% | Total Cell Count (U2OS; [1]): 162 and 59 | Population Apoptotic (%) (U2OS; [2]): 88% and 81% | Population Healthy Nuclei (%) (U2OS; [2]): 60% and 81% | Population Hoechst High Intensity Objects (%) (U2OS; [2]): 0% | Population Mitochondria Different-Phenotype (%) (U2OS; [2]): 11% and 26% | Population Mitotic Cells (%) (U2OS; [2]): 11% and 18% | Population Normal (%) (U2OS; [2]): 100% | Population Pyknosed Nuclei (%) (U2OS; [2]): 22% and 14% | Population Tubulin-Different-Phenotype (%) (U2OS; [2]): 24% and 31% | Population Apoptotic (%) (U2OS; [3]): 100% and 92% | Population Fragmented Nuclei (%) (U2OS; [3]): 17% and 50% | Population Hoechst High Intensity Objects (%) (U2OS; [3]): 0% and 1% | Population Membrane Permeable-Phenotype (%) (U2OS; [3]): 74% and 40% | Population Mitochondria Different-Phenotype (%) (U2OS; [3]): 48% and 20% | Population Mitotic Cells (%) (U2OS; [3]): 0% and 7% | Population Normal (%) (U2OS; [3]): 100% and 98% | Population Pyknosed Nuclei (%) (U2OS; [3]): 38% and 41% | Population Tubulin-Different-Phenotype (%) (U2OS; [3]): 94% and 80% | Total Cell Count (U2OS; [3]): 168 and 63 | Population Apoptotic (%) (Fibroblast; [4]): 16% and 47% | Population Fragmented Nuclei (%) (Fibroblast; [4]): 13% and 14% | Population Healthy Nuclei (%) (Fibroblast; [4]): 70% and 63% | Population Hoechst High Intensity Objects (%) (Fibroblast; [4]): 0% | Population Membrane Permeable-Phenotype (%) (Fibroblast; [4]): 10% and 8% | Population Mitochondria Different-Phenotype (%) (Fibroblast; [4]): 1% and 5% | Population Mitotic Cells (%) (Fibroblast; [4]): 83% and 52% | Population Normal (%) (Fibroblast; [4]): 100% | Population Pyknosed Nuclei (%) (Fibroblast; [4]): 16% and 21% | Population Tubulin-Different-Phenotype (%) (Fibroblast; [4]): 41% and 35% | Total Cell Count (Fibroblast; [4]): 222 and 214 | Population Apoptotic (%) (Fibroblast; [5]): 40% and 37% | Population Fragmented Nuclei (%) (Fibroblast; [5]): 28% and 31% | Population Healthy Nuclei (%) (Fibroblast; [5]): 51% and 56% | Population Hoechst High Intensity Objects (%) (Fibroblast; [5]): 0% | Population Membrane Permeable-Phenotype (%) (Fibroblast; [5]): 7% and 5% | Population Mitochondria Different-Phenotype (%) (Fibroblast; [5]): 20% and 17% | Population Mitotic Cells (%) (Fibroblast; [5]): 59% and 62% | Population Normal (%) (Fibroblast; [5]): 100% | Population Pyknosed Nuclei (%) (Fibroblast; [5]): 19% and 12% | Population Tubulin-Different-Phenotype (%) (Fibroblast; [5]): 82% and 83% | Total Cell Count (Fibroblast; [5]): 248 and 358 | Population Apoptotic (%) (Fibroblast; [6]): 33% and 60% | Population Fragmented Nuclei (%) (Fibroblast; [6]): 14% and 20% | Population Healthy Nuclei (%) (Fibroblast; [6]): 73% and 65% | Population Hoechst High Intensity Objects (%) (Fibroblast; [6]): 0% | Population Membrane Permeable-Phenotype (%) (Fibroblast; [6]): 5% and 3% | Population Mitochondria Different-Phenotype (%) (Fibroblast; [6]): 3% and 10% | Population Mitotic Cells (%) (Fibroblast; [6]): 66% and 39% | Population Normal (%) (Fibroblast; [6]): 100% | Population Pyknosed Nuclei (%) (Fibroblast; [6]): 11% and 13% | Population Tubulin-Different-Phenotype (%) (Fibroblast; [6]): 37% and 33% | Total Cell Count (Fibroblast; [6]): 209 and 243 | Population Apoptotic (%) (Fibroblast; [1]): 81% and 82% | Population Fragmented Nuclei (%) (Fibroblast; [1]): 17% and 27% | Population Healthy Nuclei (%) (Fibroblast; [1]): 57% and 55% | Population Hoechst High Intensity Objects (%) (Fibroblast; [1]): 0% | Population Membrane Permeable-Phenotype (%) (Fibroblast; [1]): 2% | Population Mitochondria Different-Phenotype (%) (Fibroblast; [1]): 51% and 58% | Population Mitotic Cells (%) (Fibroblast; [1]): 18% and 17% | Population Normal (%) (Fibroblast; [1]): 99% | Population Pyknosed Nuclei (%) (Fibroblast; [1]): 25% and 17% | Population Tubulin-Different-Phenotype (%) (Fibroblast; [1]): 93% and 88% | Total Cell Count (Fibroblast; [1]): 197 and 332 | Population Apoptotic (%) (Fibroblast; [2]): 44% and 76% | Population Fragmented Nuclei (%) (Fibroblast; [2]): 19% and 24% | Population Healthy Nuclei (%) (Fibroblast; [2]): 77% and 70% | Population Hoechst High Intensity Objects (%) (Fibroblast; [2]): 0% | Population Membrane Permeable-Phenotype (%) (Fibroblast; [2]): 2% and 3% | Population Mitochondria Different-Phenotype (%) (Fibroblast; [2]): 0% and 3% | Population Mitotic Cells (%) (Fibroblast; [2]): 55% and 23% | Population Normal (%) (Fibroblast; [2]): 100% and 99% | Population Pyknosed Nuclei (%) (Fibroblast; [2]): 3% and 5% | Population Tubulin-Different-Phenotype (%) (Fibroblast; [2]): 23% and 17% | Total Cell Count (Fibroblast; [2]): 241 and 237 | Population Apoptotic (%) (Fibroblast; [3]): 95% | Population Fragmented Nuclei (%) (Fibroblast; [3]): 9% and 17% | Population Healthy Nuclei (%) (Fibroblast; [3]): 46% and 62% | Population Hoechst High Intensity Objects (%) (Fibroblast; [3]): 1% and 0% | Population Membrane Permeable-Phenotype (%) (Fibroblast; [3]): 6% and 1% | Population Mitochondria Different-Phenotype (%) (Fibroblast; [3]): 75% and 67% | Population Mitotic Cells (%) (Fibroblast; [3]): 4% | Population Normal (%) (Fibroblast; [3]): 98% and 99% | Population Pyknosed Nuclei (%) (Fibroblast; [3]): 43% and 19% | Population Tubulin-Different-Phenotype (%) (Fibroblast; [3]): 93% and 91% | Total Cell Count (Fibroblast; [3]): 144 and 240
